Experimental findings from ChEMBL document CHEMBL1125795, “Substrate analogue renin inhibitors containing replacements of histidine in P2 or isosteres of the amide bond between P3 and P2 sites” (J Med Chem, 1991) are described below.

For one series, the target named is T1, Cathepsin D (Bos taurus, UniProt P80209).
T1 sequence (P80209 whole entry): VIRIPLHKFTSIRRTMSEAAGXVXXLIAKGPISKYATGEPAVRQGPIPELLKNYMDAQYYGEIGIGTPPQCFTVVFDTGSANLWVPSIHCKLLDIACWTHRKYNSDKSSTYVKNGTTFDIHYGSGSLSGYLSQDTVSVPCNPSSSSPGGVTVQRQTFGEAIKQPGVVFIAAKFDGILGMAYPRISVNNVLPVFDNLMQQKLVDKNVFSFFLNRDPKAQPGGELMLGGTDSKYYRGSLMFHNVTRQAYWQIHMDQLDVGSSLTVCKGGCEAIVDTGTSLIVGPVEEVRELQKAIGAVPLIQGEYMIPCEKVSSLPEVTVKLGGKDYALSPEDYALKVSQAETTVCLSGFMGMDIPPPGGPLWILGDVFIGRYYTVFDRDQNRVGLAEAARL
Kind of series: In vitro inhibitory activity against bovine Cathepsin D. The method in brief:
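Bovine cathepsin D (100 munits) acting on hemoglobin at pH 3.2, 20 min, 37 °C. TCA-soluble peptides released were read by absorbance at 280 nm; IC50 taken as the concentration giving 50% inhibition of peptide liberation.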

Another series concerns the target Pepsin A (Sus scrofa, UniProt P00791). Kind of series: In vitro inhibitory activity against porcine Pepsin. In outline: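 Porcine pepsin (20 units) digesting hemoglobin at pH 1.8, 10 min, 35.5 °C. Released TCA-soluble peptides measured at 280 nm; IC50 is the concentration halving peptide liberation.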
Series [1] addresses T2, Renin (Homo sapiens, UniProt P00797).
T2 sequence (P00797 whole entry): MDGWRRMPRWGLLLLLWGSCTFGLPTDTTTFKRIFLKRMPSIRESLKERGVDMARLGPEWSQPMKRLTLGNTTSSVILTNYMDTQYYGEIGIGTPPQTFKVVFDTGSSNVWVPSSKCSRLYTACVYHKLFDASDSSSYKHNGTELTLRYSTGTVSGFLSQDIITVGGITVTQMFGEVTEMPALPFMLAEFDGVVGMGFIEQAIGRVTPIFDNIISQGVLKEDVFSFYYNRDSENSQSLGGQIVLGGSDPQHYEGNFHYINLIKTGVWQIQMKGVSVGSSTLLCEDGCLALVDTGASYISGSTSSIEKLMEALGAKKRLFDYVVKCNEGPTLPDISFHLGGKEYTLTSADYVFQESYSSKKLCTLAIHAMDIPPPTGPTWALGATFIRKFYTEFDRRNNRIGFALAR
The series can be described thus: Compound was tested in vitro for inhibitory activity against human renin. The method in brief: (§1)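 Endogenous renin and angiotensinogen in human EDTA plasma; incubation mixture of 76 mM maleate pH 5.5, 7.2 mM EDTA, 1% DMSO, 8.3 mM 8-hydroxyquinoline; 2 h at 37 °C, then on ice; angiotensin I measured by radioimmunoassay. At least three inhibitor concentrations bracketing the IC50; IC50 calculated from percent inhibition.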

The nature of series [2]: Duration of Systolic blood pressure decrease in salt depleted cynomolgus monkeys. Type of series: functional, Cercopithecidae. The method in brief: (§2)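 Cynomolgus monkeys salt-depleted with furosemide 2 mg/kg im daily from 4 days before the experiment; haloperidol 0.3 mg/kg im for sedation on the test day. Conscious chair-restrained animals; systolic pressure by tail-cuff every 5 min, stabilized before dosing. Single oral 30 mg/kg dose, n = 4; PRA from blood samples. Change from T = 0 baseline, mean ± SE.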

Series [3] is described as follows: Systolic blood pressure change in salt depleted cynomolgus monkeys. Type of series: functional, Cercopithecidae. The method in brief: as §2
Series [4] is described as follows: Partition coefficient (logP). As to conditions: octanol/water. Type of series: physicochemical. The method in brief: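 Octanol/water partition coefficient measured at pH 7.4.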
Series [5] in a line: Plasma renin activity change in salt depleted cynomolgus monkeys. Type of series: functional, Cercopithecidae. In outline: as §2
A short description of series [6]: Plasma renin activity change in salt depleted cynomolgus monkeys after 180 minutes, administration of the compound. Type of series: functional, Cercopithecidae. In outline:
as §2

In series [7] the target is T2, Renin. The series can be described thus: In vitro for inhibitory activity against human renin. The method in brief: as §1
In series [8] the target is T2, Renin. The series can be described thus: The compound was tested in vitro for inhibitory activity against human renin. The method in brief: as §1

pIC50: −log10 of the molar value. Starred links: 1 amine or outer side, 2 acyl side, 3 side chain; linkers in the order of their positions; H or OH if unused. Non-standard residues stand in square brackets, D forms with d. Residues, ends and D or L forms follow the SMILES beside them. *: point of attachment. X1 = CC(C)C[C@H](N[*:1])[C@@H](O)C[C@H](C(=O)[*:2])C(C)C; Boc = CC(C)(C)OC(=O)*

Pepsin A, sequence (P00791 whole entry): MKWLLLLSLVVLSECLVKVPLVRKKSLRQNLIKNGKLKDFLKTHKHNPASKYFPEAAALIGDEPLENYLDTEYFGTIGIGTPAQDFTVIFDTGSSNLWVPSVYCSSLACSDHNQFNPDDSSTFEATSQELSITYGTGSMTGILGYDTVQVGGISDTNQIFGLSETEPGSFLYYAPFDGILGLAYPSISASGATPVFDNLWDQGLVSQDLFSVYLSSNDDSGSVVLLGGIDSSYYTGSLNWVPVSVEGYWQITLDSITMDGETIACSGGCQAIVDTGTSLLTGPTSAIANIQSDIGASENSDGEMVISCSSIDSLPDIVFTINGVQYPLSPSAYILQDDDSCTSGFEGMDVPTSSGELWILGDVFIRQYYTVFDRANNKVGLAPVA

For orientation: pIC50 means the negative decadic logarithm of the IC50, by convention in mol/L. A higher pIC50 goes with a low IC50. Turning to `CC[C@H](C)[C@H](NC(=O)[C@@H](C[C@H](O)[C@H](CC(C)C)NC(=O)CCC(=O)[C@H](Cc1ccccc1)NC(=O)OC(C)(C)C)C(C)C)C(=O)NCc1cnc(C)nc1N`, the pIC50 on Cathepsin D is 5.10; on Pepsin A, 4.92; against Renin [1], 8.29.
In the case of `CC[C@H](C)[C@H](NC(=O)C[C@H](O)[C@H](CC1CCCCC1)NC(=O)CSCC(=O)[C@H](Cc1ccccc1)NC(=O)OC(C)(C)C)C(=O)NCc1cnc(C)nc1N`, the pIC50 is 4.55 against Cathepsin D, 4.28 at Pepsin A and 8.68 against Renin [1].
Usually logP stands for a log measure of how a compound divides between an organic and an aqueous phase. The low end stands for lower lipophilicity, the high end for higher lipophilicity. For the compound `CC[C@H](C)[C@H](NC(=O)C[C@H](O)[C@H](CC1CCCCC1)NC(=O)CCNC(=O)[C@H](Cc1ccccc1)NC(=O)CCC[N+](C)(C)C)C(=O)NCc1cnc(C)nc1N.[Cl-]`, in [2], the Duration was over 130 min. Moreover, the Change is reported as -10.6% in [3], -83.2% in series [5] and -78.3% in [6]. For the same compound, the logP in series [4] turned out to be 1.53. The pIC50 against Cathepsin D was under 5.00; against Pepsin A it was under 5.00; against Renin [7] it was 8.10.
As to `CC[C@H](C)[C@H](NC(=O)[C@@H](C[C@H](O)[C@H](CC(C)C)NC(=O)[C@H](Cc1c[nH]cn1)NC(=O)[C@H](Cc1ccccc1)NC(=O)OC(C)(C)C)C(C)C)C(=O)N[C@@H](Cc1c[nH]cn1)C(=O)O` (Boc-FH[X1]IH-OH), at Renin [8], the negative logarithm of the IC50 (pIC50) was 8.62.
For the compound `CC[C@H](C)[C@H](NC(=O)C[C@H](O)[C@H](CC1CCCCC1)NC(=O)CCNC(=O)[C@H](Cc1ccccc1)NC(=O)N1CCC(N)CC1)C(=O)NCc1cnc(C)nc1N.Cl.Cl`, the Duration in [2] is given as over 180 min. Besides, the Change is -24.7% in [3], -90.5% in [5] and -89.3% in series [6]. In series [4], this compound displayed a lipophilicity (logP) of 1.83. In addition, the results for the pIC50 against Cathepsin D, against Pepsin A and against Renin [7] were 5.07, under 5.00 and 9.12, respectively.
